According to ChEMBL document CHEMBL1141182, “Selective benzopyranone and pyrimido[2,1-a]isoquinolin-4-one inhibitors of DNA-dependent protein kinase: synthesis, structure-activity studies, and radiosensitization of a human tumor cell line in vitro” (J Med Chem, 2005):

biological target: DNA-dependent protein kinase catalytic subunit (Homo sapiens, UniProt P78527); assay: Inhibition of DNA dependent protein kinase isolated from HeLa cells; type: cell-free; settings: not given
Sequence (P78527 whole entry): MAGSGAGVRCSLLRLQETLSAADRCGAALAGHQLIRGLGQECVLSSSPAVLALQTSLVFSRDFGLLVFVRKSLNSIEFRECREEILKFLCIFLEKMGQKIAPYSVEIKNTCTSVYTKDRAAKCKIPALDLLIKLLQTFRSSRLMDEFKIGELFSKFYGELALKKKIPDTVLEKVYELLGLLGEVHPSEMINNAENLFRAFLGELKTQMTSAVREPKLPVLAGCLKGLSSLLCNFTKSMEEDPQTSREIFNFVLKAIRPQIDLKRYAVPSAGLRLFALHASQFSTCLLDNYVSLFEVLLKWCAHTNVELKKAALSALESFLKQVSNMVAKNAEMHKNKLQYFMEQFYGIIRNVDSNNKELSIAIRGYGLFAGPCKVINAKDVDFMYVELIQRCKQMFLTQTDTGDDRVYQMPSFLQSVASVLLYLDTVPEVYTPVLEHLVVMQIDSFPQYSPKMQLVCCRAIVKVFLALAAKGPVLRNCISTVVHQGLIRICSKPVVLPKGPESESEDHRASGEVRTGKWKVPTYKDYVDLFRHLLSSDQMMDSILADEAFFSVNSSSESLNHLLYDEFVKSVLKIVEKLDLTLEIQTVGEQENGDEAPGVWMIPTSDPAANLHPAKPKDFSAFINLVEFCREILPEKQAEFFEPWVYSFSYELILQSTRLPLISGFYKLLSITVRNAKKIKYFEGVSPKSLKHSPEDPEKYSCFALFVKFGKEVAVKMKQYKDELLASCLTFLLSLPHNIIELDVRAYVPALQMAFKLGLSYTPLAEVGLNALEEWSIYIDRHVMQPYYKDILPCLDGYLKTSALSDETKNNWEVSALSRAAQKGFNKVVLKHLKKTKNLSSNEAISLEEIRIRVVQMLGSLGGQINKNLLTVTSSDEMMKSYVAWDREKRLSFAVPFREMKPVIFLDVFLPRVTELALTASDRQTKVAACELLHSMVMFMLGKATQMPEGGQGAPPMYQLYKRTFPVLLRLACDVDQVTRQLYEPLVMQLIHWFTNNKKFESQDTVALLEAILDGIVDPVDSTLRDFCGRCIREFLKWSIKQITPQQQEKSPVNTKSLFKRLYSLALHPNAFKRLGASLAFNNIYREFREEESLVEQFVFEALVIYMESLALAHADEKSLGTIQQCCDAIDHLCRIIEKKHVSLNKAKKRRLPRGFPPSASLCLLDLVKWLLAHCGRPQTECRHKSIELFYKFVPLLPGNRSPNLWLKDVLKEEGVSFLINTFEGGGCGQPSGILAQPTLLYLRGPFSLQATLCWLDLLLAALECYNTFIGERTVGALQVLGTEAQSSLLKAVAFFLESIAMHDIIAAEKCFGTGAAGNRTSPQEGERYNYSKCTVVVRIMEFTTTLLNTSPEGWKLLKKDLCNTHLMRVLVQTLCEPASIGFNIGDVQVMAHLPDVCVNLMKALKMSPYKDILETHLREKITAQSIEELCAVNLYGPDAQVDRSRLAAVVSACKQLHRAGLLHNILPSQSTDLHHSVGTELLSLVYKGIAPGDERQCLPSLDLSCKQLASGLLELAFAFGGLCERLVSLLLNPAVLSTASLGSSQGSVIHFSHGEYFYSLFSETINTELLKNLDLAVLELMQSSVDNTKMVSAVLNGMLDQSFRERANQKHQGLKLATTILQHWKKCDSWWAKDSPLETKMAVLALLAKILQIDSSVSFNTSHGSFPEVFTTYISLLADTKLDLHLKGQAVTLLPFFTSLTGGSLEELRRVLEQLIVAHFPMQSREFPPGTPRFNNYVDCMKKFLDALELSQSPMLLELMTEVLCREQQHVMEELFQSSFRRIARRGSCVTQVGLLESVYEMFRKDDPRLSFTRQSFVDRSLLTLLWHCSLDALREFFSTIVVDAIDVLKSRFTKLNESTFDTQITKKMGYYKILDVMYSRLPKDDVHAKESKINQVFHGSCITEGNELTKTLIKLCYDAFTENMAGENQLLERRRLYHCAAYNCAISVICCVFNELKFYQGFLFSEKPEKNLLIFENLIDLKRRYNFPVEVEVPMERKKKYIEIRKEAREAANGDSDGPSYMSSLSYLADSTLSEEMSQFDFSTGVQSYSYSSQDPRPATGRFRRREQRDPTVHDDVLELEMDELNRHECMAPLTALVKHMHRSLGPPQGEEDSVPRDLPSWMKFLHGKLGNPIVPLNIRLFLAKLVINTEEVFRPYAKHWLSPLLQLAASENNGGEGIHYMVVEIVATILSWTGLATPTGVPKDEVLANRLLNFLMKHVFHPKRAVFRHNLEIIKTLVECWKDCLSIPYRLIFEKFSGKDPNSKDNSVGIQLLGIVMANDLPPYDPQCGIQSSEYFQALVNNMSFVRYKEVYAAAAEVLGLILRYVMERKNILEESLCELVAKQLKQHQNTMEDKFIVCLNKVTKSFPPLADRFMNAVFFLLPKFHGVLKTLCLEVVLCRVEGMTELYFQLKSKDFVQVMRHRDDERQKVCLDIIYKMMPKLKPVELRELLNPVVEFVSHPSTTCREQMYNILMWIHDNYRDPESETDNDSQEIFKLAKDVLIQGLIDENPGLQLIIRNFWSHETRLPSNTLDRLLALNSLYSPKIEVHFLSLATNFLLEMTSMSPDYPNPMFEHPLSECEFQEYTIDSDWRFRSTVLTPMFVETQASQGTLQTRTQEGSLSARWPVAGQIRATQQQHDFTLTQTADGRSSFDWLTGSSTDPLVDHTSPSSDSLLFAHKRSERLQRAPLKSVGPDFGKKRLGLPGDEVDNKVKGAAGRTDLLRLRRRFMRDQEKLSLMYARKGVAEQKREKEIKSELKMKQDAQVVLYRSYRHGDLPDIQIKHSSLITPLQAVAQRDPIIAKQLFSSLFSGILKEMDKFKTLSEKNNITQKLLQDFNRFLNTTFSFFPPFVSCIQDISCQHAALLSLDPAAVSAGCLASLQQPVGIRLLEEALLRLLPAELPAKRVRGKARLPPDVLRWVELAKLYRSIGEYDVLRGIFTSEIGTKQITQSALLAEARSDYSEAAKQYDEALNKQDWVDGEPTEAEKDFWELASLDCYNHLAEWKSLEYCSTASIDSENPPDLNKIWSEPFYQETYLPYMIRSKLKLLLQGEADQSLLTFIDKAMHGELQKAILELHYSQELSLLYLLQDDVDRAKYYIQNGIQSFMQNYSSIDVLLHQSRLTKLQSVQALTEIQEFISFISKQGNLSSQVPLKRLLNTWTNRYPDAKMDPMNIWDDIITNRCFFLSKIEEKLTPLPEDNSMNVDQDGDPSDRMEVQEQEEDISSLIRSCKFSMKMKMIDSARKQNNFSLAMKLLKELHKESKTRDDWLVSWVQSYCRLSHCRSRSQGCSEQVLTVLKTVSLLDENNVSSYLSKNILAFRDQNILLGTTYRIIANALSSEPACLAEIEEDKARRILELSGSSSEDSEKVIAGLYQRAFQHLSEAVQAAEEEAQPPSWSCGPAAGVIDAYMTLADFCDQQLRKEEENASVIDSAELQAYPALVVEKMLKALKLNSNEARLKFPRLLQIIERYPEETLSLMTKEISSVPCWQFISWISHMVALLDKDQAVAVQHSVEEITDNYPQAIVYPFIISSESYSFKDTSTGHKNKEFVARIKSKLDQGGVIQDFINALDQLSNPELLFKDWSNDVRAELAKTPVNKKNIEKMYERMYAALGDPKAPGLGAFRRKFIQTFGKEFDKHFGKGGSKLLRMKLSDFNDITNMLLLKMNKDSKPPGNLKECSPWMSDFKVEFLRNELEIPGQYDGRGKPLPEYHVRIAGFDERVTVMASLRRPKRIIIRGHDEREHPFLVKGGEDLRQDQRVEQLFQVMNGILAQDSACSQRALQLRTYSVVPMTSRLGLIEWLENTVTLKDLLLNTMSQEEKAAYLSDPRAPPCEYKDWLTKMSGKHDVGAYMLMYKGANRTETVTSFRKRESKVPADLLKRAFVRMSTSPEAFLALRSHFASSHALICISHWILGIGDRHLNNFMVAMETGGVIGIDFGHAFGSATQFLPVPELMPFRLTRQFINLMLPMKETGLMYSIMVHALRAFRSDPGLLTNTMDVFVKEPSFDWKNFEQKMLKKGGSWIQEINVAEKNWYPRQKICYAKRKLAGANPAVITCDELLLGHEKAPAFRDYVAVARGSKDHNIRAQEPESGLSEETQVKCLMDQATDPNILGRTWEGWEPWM

Compared with CC1CCC(C)N(c2cc(=O)n3ccc4ccccc4c3n2)C1 (stereo not given), C[C@@H]1CN(c2cc(=O)n3ccc4ccccc4c3n2)C[C@H](C)O1 is lower in IC50: greater than 10 µM for the first, 3.25 µM for the second. The second is the more potent here.

CCC1CN(c2cc(=O)n3ccc4ccccc4c3n2)CCO1 (stereo not given) and O=c1cc(N2CCOC(CO)C2)nc2c3ccccc3ccn12 (stereo not given) cannot be ordered by IC50: greater than 10 µM for the first, greater than 10 µM for the second.

Compared with O=c1cc(N2CCOCC2)oc2ccc(-c3ccccc3)cc12, O=c1cc(N2CCOCC2)oc2cc3ccccc3cc12 is 5.7-fold lower in IC50: 2.24 µM for the first, 0.39 µM for the second.

Going from CC(O)CNc1cc(=O)n2ccc3ccccc3c2n1 (stereo not given) to O=c1cc(NCC(O)CO)nc2c3ccccc3ccn12 (stereo not given), the IC50 falls from greater than 10 µM to 8.46 µM. The second is the more potent here.

First: O=c1cc(N2CCC[C@H](CO)C2)oc2c1ccc1ccccc12
Second: O=c1cc(N2CCC(O)C2)oc2c1ccc1ccccc12 (stereo not given)
The IC50 of the first is higher: greater than 10 µM for the first, 9.27 µM for the second. The second is the more potent here.

Going from OCCOCC/N=c1\cc(O)c2ccc3ccccc3c2o1 to O=c1cc(N2CCSCC2)oc2c1ccc1ccccc12, the IC50 falls from greater than 10 µM to 1.38 µM. The second is the more potent here.

COc1cccc2c(=O)cc(N3CCOCC3)oc12 and Cc1cccc2c(=O)cc(N3CCOCC3)oc12 are within 1.5-fold of each other in IC50: 1.2 µM for the first, 1.65 µM for the second.

Going from O=c1cc(-c2ccc(Cl)cc2)oc2c1ccc1ccccc12 to Nc1ccc(-c2cc(=O)c3ccc4ccccc4c3o2)cc1, the IC50 falls from greater than 10 µM to 7.7 µM. The second is the more potent here.

Compared with S=c1cc(N2CCOCC2)oc2c1ccc1ccccc12, O=c1cc(N2CCCOCC2)oc2c1ccc1ccccc12 is 7.7-fold higher in IC50: 0.26 µM for the first, 2.01 µM for the second. The first is the more potent here.

Compared with O=c1cc(-c2ccccc2)oc2c1ccc1ccccc12 [ALPHA-NAPHTHOFLAVONE], Nc1cccc(-c2cc(=O)c3ccc4ccccc4c3o2)c1 is higher in IC50: 4.98 µM for the first, greater than 10 µM for the second. The first is the more potent here.

Going from O=c1cc(N2CCOCC2)c2c(ccc3ccccc32)o1 to O=c1cc(N2CCOCC2)c2cc3ccccc3cc2o1, the IC50 rises from 1.9 µM to 3.24 µM (1.7-fold).

Going from O=c1cc(N2CCCCC2)c2ccccc2o1 to O=c1cc(N2CCOCC2)c2ccccc2o1, the IC50 falls from 8.81 µM to 4.82 µM (1.8-fold). The second is the more potent here.

O=c1cc(N2CC[C@@H](O)C2)nc2c3ccccc3ccn12 and O=c1cc(N2CCCC2)nc2c3ccccc3ccn12 are within 1.5-fold of each other in IC50: 6.49 µM for the first, 6.68 µM for the second.

Going from O=c1cc(N2CC=CC2)nc2c3ccccc3ccn12 to O=c1cc(N2CCOCC2)nc2c3ccccc3ccn12, the IC50 falls from 2.81 µM to 0.28 µM (10-fold).

Going from O=c1cc(N2CCSCC2)oc2c(-c3ccccc3)cccc12 to O=c1cc(N2CCCCC2)oc2c(-c3ccccc3)cccc12, the IC50 rises from 1.61 µM to 4.67 µM (2.9-fold). The first is the more potent here.

COc1cccc2oc(=O)cc(N3CCOCC3)c12 and COc1cccc2c(N3CCOCC3)cc(=O)oc12 cannot be ordered by IC50: greater than 10 µM for the first, 10.9 µM for the second.

O=c1cc(-c2ccccc2[N+](=O)[O-])oc2c1ccc1ccccc12 and O=c1cc(-c2ccccc2Cl)oc2c1ccc1ccccc12 cannot be ordered by IC50: greater than 10 µM for the first, greater than 10 µM for the second.

First: CC1(C)CN(c2cc(=O)c3ccc4ccccc4c3o2)CCO1
Second: O=c1cc(N2CCCC2)oc2c1ccc1ccccc12
The IC50 of the first is 1.8-fold lower: 3.52 µM for the first, 6.17 µM for the second. The first is the more potent here.

O=c1cc(-c2ccc([N+](=O)[O-])cc2)oc2c1ccc1ccccc12 and O=c1cc(-c2cccc([N+](=O)[O-])c2)oc2c1ccc1ccccc12 cannot be ordered by IC50: greater than 10 µM for the first, greater than 10 µM for the second.

First: COc1ccc2oc(=O)cc(N3CCOCC3)c2c1
Second: COc1ccc2c(N3CCOCC3)cc(=O)oc2c1
The IC50 of the first is 6.5-fold lower: 1.75 µM for the first, 11.3 µM for the second. The first is the more potent here.

O=c1cc(N(CCO)CCO)nc2c3ccccc3ccn12 and CN(CCO)c1cc(=O)n2ccc3ccccc3c2n1 cannot be ordered by IC50: greater than 10 µM for the first, greater than 10 µM for the second.

O=c1cc(N2CC[S+]([O-])CC2)oc2c(-c3ccccc3)cccc12 and O=c1cc(N2CCCCC2)oc2c1ccc1ccccc12 are within 1.5-fold of each other in IC50: 5.71 µM for the first, 3.81 µM for the second.

O=c1cc(NCCO)nc2c3ccccc3ccn12 and O=c1cc(NCC2CCCO2)nc2c3ccccc3ccn12 (stereo not given) cannot be ordered by IC50: greater than 10 µM for the first, greater than 10 µM for the second.

Compared with O=c1cc(-c2cccc(Cl)c2)oc2c1ccc1ccccc12, O=c1cc(-c2cccc(F)c2)oc2c1ccc1ccccc12 is lower in IC50: greater than 10 µM for the first, 5.71 µM for the second. The second is the more potent here.

C#CCCN(C)c1cc(=O)n2ccc3ccccc3c2n1 and CN(CC(O)c1ccccc1)c1cc(=O)n2ccc3ccccc3c2n1 (stereo not given) cannot be ordered by IC50: greater than 10 µM for the first, 10.5 µM for the second.

First: COc1ccc2c(=O)cc(N3CCOCC3)oc2c1
Second: Cc1ccc2oc(=O)cc(N3CCOCC3)c2c1
The IC50 of the first is 5.6-fold lower: 0.95 µM for the first, 5.35 µM for the second.

CC(C)(C)c1ccc(-c2cc(=O)c3ccc4ccccc4c3o2)cc1 and O=c1cc(-c2ccc(F)cc2)oc2c1ccc1ccccc12 cannot be ordered by IC50: greater than 10 µM for the first, greater than 10 µM for the second.

First: O=c1cc(N2CCSCC2)c2cc3ccccc3cc2o1
Second: O=c1cc(N2CCSCC2)nc2c3ccccc3ccn12
The IC50 of the first is 3-fold higher: 5.15 µM for the first, 1.69 µM for the second.

CN1CCN(c2cc(=O)c3ccc4ccccc4c3o2)CC1 and O=c1cc(N2CCNCC2)oc2c1ccc1ccccc12 cannot be ordered by IC50: greater than 10 µM for the first, greater than 10 µM for the second.

Going from O=c1cc(N2CCOCC2)oc2c3c(ccc12)CCCC3 to Cc1cccc2c(N3CCOCC3)cc(=O)oc12, the IC50 rises from 0.36 µM to 8.05 µM (22-fold). The first is the more potent here.

O=c1cc(N2CCOc3ccccc32)oc2c1ccc1ccccc12 and Nc1ccccc1-c1cc(=O)c2ccc3ccccc3c2o1 cannot be ordered by IC50: greater than 10 µM for the first, greater than 10 µM for the second.

Going from O=c1cc(N2CCOCC2)nc2ccccn12 to CN1CCN(c2cc(=O)n3ccc4ccccc4c3n2)CC1, the IC50 rises from 2 µM to greater than 10 µM.

O=c1cc(N2C[C@H]3C[C@@H]2CO3)oc2c1ccc1ccccc12 and CC1CN(c2cc(=O)c3ccc4ccccc4c3o2)CC(C)O1 (stereo not given) are within 1.5-fold of each other in IC50: 3.19 µM for the first, 4.14 µM for the second.

Compared with O=c1cc(-c2cccnc2)oc2c1ccc1ccccc12, O=c1cc(-c2ccncc2)oc2c1ccc1ccccc12 is higher in IC50: 1.92 µM for the first, greater than 10 µM for the second. The first is the more potent here.

O=c1cc(N(CCO)Cc2ccccc2)nc2c3ccccc3ccn12 and O=c1cc(NCC(O)c2cccc(O)c2)nc2c3ccccc3ccn12 (stereo not given) cannot be ordered by IC50: greater than 10 µM for the first, greater than 10 µM for the second.

Compared with O=c1cc(-c2ccccc2F)oc2c1ccc1ccccc12, O=c1cc(NCCOc2ccccc2Br)oc2c1ccc1ccccc12 is higher in IC50: 8.59 µM for the first, greater than 10 µM for the second. The first is the more potent here.

O=c1cc(NCC2CCCO2)oc2c1ccc1ccccc12 (stereo not given) and O=c1cc(-c2ccccc2)oc2ccccc12 [FLAVONE] cannot be ordered by IC50: greater than 10 µM for the first, greater than 10 µM for the second.

Compared with CC1(C)CN(c2cc(=O)n3ccc4ccccc4c3n2)CCO1, O=c1cc(N2CCOCC2)c2cc(Cl)ccc2o1 is 2.1-fold lower in IC50: 6.71 µM for the first, 3.27 µM for the second. The second is the more potent here.

biological target: T1, Serine-protein kinase ATM (Homo sapiens, UniProt Q13315); assay: Inhibition of ATM kinase using rabbit polyclonal antisera; set-up: species or system Oryctolagus cuniculus; settings: target entry is the homologue from another species
Summary of the method: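 ATM kinase activity assayed following a previously published method, using rabbit polyclonal antisera raised against the COOH-terminal 400 amino acids of ATM.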

Compound O=c1cc(N2CCOCC2)oc2c(-c3ccccc3)cccc12 [LY-294002] has an IC50 greater than 100 µM.

biological target: Phosphatidylinositol 4,5-bisphosphate 3-kinase catalytic subunit alpha isoform (Homo sapiens, UniProt P42336); assay: Inhibition of Phosphatidylinositol 3-kinase; settings: not given
Sequence (P42336 whole entry, canonical isoform): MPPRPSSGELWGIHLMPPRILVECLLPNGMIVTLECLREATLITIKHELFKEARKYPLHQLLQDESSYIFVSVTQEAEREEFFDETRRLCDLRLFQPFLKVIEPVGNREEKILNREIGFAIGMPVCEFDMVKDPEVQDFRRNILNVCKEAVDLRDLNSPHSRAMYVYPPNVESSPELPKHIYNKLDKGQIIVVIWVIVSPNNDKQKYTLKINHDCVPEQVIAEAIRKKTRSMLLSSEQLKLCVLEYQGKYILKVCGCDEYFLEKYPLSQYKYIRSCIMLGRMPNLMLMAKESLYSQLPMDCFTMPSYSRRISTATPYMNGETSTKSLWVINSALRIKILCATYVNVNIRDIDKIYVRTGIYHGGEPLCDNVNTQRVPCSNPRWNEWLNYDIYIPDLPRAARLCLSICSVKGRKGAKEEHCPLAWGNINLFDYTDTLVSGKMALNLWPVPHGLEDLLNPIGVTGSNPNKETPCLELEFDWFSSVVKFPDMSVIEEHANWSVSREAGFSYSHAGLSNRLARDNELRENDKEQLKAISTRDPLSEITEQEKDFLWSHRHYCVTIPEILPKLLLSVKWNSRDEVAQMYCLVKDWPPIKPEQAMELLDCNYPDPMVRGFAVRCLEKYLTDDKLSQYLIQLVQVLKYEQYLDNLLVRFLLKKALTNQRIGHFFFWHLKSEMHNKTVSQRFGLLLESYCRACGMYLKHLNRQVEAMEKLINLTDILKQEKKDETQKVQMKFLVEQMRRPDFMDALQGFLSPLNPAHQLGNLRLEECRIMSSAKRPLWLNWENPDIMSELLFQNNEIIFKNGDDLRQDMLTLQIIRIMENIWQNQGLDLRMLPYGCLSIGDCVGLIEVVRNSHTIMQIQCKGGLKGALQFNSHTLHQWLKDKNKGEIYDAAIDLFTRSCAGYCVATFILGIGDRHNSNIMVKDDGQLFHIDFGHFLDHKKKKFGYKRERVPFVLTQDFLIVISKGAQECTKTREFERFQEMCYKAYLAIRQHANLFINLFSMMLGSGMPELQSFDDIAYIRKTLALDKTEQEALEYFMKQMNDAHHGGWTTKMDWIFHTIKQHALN
Summary of the method: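 PI 3-kinase assay run following a prior method, with baculovirus-derived recombinant human p110α and p85α.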

O=c1cc(N2CCSCC2)oc2c(-c3ccccc3)cccc12 and O=c1cc(N2CCCCC2)oc2c(-c3ccccc3)cccc12 cannot be ordered by IC50: greater than 100 µM for the first, greater than 100 µM for the second.

Going from CC1CN(c2cc(=O)c3ccc4ccccc4c3o2)CCO1 (stereo not given) to O=c1cc(N2CCOCC2)nc2c3ccccc3ccn12, the IC50 rises from 2.4 µM to greater than 100 µM.

biological target: Serine/threonine-protein kinase mTOR (Homo sapiens, UniProt P42345); assay: Inhibition of mTOR protein isolated from HeLa cells; settings: not given
Summary of the method: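 mTOR immunoprecipitated from HeLa cell cytoplasmic extract. Activity measured following a prior method, with recombinant PHAS-1 as substrate.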

In order of rising IC50:
1. CC1CN(c2cc(=O)c3ccc4ccccc4c3o2)CCO1 (stereo not given)  4.8 µM
2. O=c1cc(N2CCOCC2)nc2c3ccccc3ccn12  5.3 µM

biological target: T1, Serine-protein kinase ATM; assay: Inhibition of ATM kinase using rabbit polyclonal antisera; No inhibition observed at 100 uM; set-up: species or system Oryctolagus cuniculus; settings: target entry is the homologue from another species

CC1CN(c2cc(=O)c3ccc4ccccc4c3o2)CCO1 (stereo not given) and O=c1cc(N2CCOCC2)oc2c1ccc1ccccc12 cannot be ordered by IC50: greater than 100 µM for the first, greater than 100 µM for the second.

O=c1cc(N2CCOCC2)nc2c3ccccc3ccn12 was tested, and the IC50 was greater than 100 µM.

biological target: T2, Serine/threonine-protein kinase ATR (Homo sapiens, UniProt Q13535); assay: Inhibition of ATR kinase using rabbit polyclonal antisera; No inhibition observed at 100 uM; set-up: species or system Oryctolagus cuniculus; settings: target entry is the homologue from another species

CC1CN(c2cc(=O)c3ccc4ccccc4c3o2)CCO1 (stereo not given) and O=c1cc(N2CCOCC2)oc2c1ccc1ccccc12 cannot be ordered by IC50: greater than 100 µM for the first, greater than 100 µM for the second.

O=c1cc(N2CCOCC2)nc2c3ccccc3ccn12 was tested, and the IC50 was greater than 100 µM.

biological target: T2, Serine/threonine-protein kinase ATR; assay: Inhibition of ATR kinase using rabbit polyclonal antisera; set-up: species or system Oryctolagus cuniculus; settings: target entry is the homologue from another species
Summary of the method: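 ATR kinase activity measured following earlier published methods, using antisera raised against ATR amino acids 400–480.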

For O=c1cc(N2CCOCC2)oc2c(-c3ccccc3)cccc12 [LY-294002], the IC50 was greater than 100 µM.
